Published values of several laboratories.
Compare with care: the assays were run in different laboratories.
Effect on: microbial growth

Structure (SMILES) | organism | method | strain | time | setting | MIC
Cc1ncc([N+](=O)[O-])n1CCO | Bifidobacterium | agar dilution | – | 48 h | – | > 16 µg/mL
O=C1NC(=S)S/C1=C\c1ccc(-c2ccc(N(c3ccccc3)c3ccccc3)cc2)c2ccccc12 | Streptococcus mutans | broth dilution | ATCC25175 | – | – | 1000 µg/mL
CC(C)Oc1c(NC(=O)c2ccc(NC(=O)[C@H](CC(N)=O)NC(=O)c3ccc(NC(=O)c4ccc(C#N)s4)cc3)cc2)ccc(C(=O)Nc2ccc(C(=O)O)cc2)c1O | Klebsiella aerogenes | – | DSM30053 | – | – | 0.25 µg/mL
CCCCCCC/C=C/C(=O)N1C(=O)/C(=C(/C)O)C(=O)C1CO (stereo not drawn) | Stenotrophomonas maltophilia | – | ATCC13637 | – | – | > 200 µg/mL
CNC(=O)c1cc(Oc2ccc(NC(=O)Nc3ccc(Cl)c(C(F)(F)F)c3)cc2)ccn1 | Klebsiella aerogenes | – | DSM30053 | – | – | > 100 µM
CCCCCCC/C=C/C(=O)N1C(=O)/C(=C(\O)CCCC)C(=O)C1CC(C)C (stereo not drawn) | Stenotrophomonas maltophilia | – | ATCC13637 | – | – | > 200 µg/mL
CC(C)Oc1c(NC(=O)c2ccc(NC(=O)[C@H](CC(N)=O)NC(=O)c3ccc(NC(=O)c4ccc(C#N)cn4)cc3)cc2)ccc(C(=O)Nc2ccc(C(=O)O)cc2)c1O | Klebsiella aerogenes | – | DSM30053 | – | – | 0.25 µg/mL
O=C1NC(=S)N/C1=C\c1c2ccccc2c(-c2ccc(N(c3ccccc3)c3ccccc3)cc2)c2ccccc12 | Streptococcus pyogenes | broth dilution | ATCC19615 | – | – | > 1000 µg/mL
CCCCCCC/C=C/C(=O)N1C(=O)/C(=C(\O)C2CCNCC2)C(=O)C1CC(C)C (stereo not drawn) | Stenotrophomonas maltophilia | – | ATCC13637 | – | – | 25 µg/mL
C[C@@H](O)[C@H]1C(=O)N2C(C(=O)O)=C(S[C@@H]3CN[C@H](C(=O)N(C)C)C3)[C@H](C)[C@H]12 | Stenotrophomonas maltophilia | broth dilution | – | – | clinical isolate | > 64 µg/mL
CCCCCCC/C=C/C(=O)N1C(=O)/C(=C(/C)O)C(=O)C1CCC(=O)O (stereo not drawn) | Stenotrophomonas maltophilia | – | ATCC13637 | – | – | 200 µg/mL
CN[C@H](CC(C)C)C(=O)N[C@H]1C(=O)N[C@@H](CC(N)=O)C(=O)N[C@H]2C(=O)N[C@H]3C(=O)N[C@H](C(=O)N[C@H](C(=O)O)c4cc(O)cc(O)c4-c4cc3ccc4O)[C@H](O)c3ccc(c(Cl)c3)Oc3cc2cc(c3O[C@@H]2O[C@H](CO)[C@@H](O)[C@H](O)[C@H]2O[C@H]2C[C@](C)(N)[C@H](O)[C@H](C)O2)Oc2ccc(cc2Cl)[C@H]1O | Streptococcus mutans | broth dilution | ATCC25175 | – | – | 0.98 µg/mL
CCCCCCC/C=C/C(=O)N1C(=O)/C(=C(\O)c2ccncc2)C(=O)C1CC(C)C (stereo not drawn) | Stenotrophomonas maltophilia | – | ATCC13637 | – | – | 200 µg/mL
O=C1NC(=S)S/C1=C\c1ccc(-c2ccc(N(c3ccccc3)c3ccccc3)cc2)cc1 | Streptococcus pyogenes | broth dilution | ATCC19615 | – | – | 1000 µg/mL
O=c1[nH]c(NCc2ccc(Cl)c(Cl)c2)nc2ncn(CCCCCN3CCOCC3)c12 | Bifidobacterium | agar dilution | – | 48 h | – | > 32 µg/mL
